Target: T1, Substance-K receptor (Homo sapiens, UniProt P21452)
T1 sequence (P21452 whole entry): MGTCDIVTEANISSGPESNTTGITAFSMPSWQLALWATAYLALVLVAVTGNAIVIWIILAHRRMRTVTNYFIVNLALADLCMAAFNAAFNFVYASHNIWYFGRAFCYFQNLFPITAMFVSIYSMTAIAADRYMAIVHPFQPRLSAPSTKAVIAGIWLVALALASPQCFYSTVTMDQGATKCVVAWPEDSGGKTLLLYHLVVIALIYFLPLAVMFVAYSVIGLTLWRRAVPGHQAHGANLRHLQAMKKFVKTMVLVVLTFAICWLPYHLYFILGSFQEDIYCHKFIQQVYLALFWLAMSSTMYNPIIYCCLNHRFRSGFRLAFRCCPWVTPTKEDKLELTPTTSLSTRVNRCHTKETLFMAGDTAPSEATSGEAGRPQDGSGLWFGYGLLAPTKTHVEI
Assay: Binding affinity was determined by measuring the inhibition of 125 I-NKA binding to transfected CHO cells expressing human recombinant Tachykinin receptor 2
Type: cell-based
In short: (§1)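 Whole hNK2-transfected CHO cells (3 × 10⁵ per well) incubated 20 min at room temperature in 20 mM HEPES pH 7.4 with 2 mM MnSO₄ and 6 mM MgCl₂, 0.05 nM ¹²⁵I-NKA and varying test concentrations. Nonspecific binding defined with 50 nM NKA. Free ligand removed by rapid filtration, four ice-cold Tricine washes, filter-bound radioactivity by scintillation counting; triplicate samples.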

For `COc1cc(C(=O)N(C)c2cc(C(=O)N[C@@H]3CCCCNC3=O)ccc2-c2ccc(Cl)cc2)cc(OC)c1OC`, which IC50 is on record?
Its IC50 is 162 nM.

With `CN(C(=O)c1cc(C(F)(F)F)cc(C(F)(F)F)c1)c1cc(C(=O)NC2CCCCC2)ccc1-c1ccc(Cl)cc1` as the compound, how does the IC50 read?
The IC50 was 51 nM.

With `COc1cc(C(=O)Nc2cc(C(=O)NC3CCCCNC3=O)ccc2-c2ccc(Cl)cc2)cc(OC)c1OC` (centres undefined) as the compound, how does the IC50 read?
Its IC50 is > 1000 nM.

`CN(O)C(=O)c1ccc(-c2ccc(Cl)cc2)c(N(C)C(=O)c2cc(C(F)(F)F)cc(C(F)(F)F)c2)c1` was tested. Which IC50 did it give?
Its IC50 is > 1000 nM.

For `CN(C)CCCNC(=O)c1ccc(-c2ccc(Cl)cc2)c(N(C)C(=O)c2cc(C(F)(F)F)cc(C(F)(F)F)c2)c1`, which IC50 is on record?
Its IC50 is 108 nM.

`CN(C)C(=O)c1ccc(-c2ccc(Cl)cc2)c(N(C)C(=O)c2cc(C(F)(F)F)cc(C(F)(F)F)c2)c1` was tested. Which IC50 did it give?
The IC50 was 500 nM.

With `COc1cc(C(=O)Nc2cc(C(=O)NC3CCCCC3)ccc2-c2ccc(Cl)cc2)cc(OC)c1OC` as the compound, how does the IC50 read?
Its IC50 is 30 nM.

Target: T1, Substance-K receptor
Assay: Binding affinity by measuring the inhibition of 125 I-NKA binding to transfected CHO cells expressing human recombinant Tachykinin receptor 2
Type: cell-based
In short: as §1

How did the IC50 turn out when `CN(C(=O)c1cc(C(F)(F)F)cc(C(F)(F)F)c1)c1cc(C(=O)NC2CCCCNC2=O)ccc1-c1ccccc1` (centres undefined) was run?
The IC50 was 560 nM.

With `CN(C(=O)c1cc(C(F)(F)F)cc(C(F)(F)F)c1)c1cc(C(=O)N[C@@H]2CCCCNC2=O)ccc1-c1ccc(Cl)cc1` as the compound, how does the IC50 read?
Its IC50 is 70 nM.

`Cc1ccc(-c2ccc(C(=O)N[C@@H]3CCCCNC3=O)cc2N(C)C(=O)c2cc(C(F)(F)F)cc(C(F)(F)F)c2)cc1` was tested. Which IC50 did it give?
Its IC50 is 181 nM.

With `CN(C(=O)c1cc(C(F)(F)F)cc(C(F)(F)F)c1)c1cc(C(=O)N[C@@H]2CCCCNC2=O)ccc1-c1ccc(Cl)c(Cl)c1` as the compound, how does the IC50 read?
The IC50 was 43 nM.

With `CN(C(=O)c1cc(C(F)(F)F)cc(C(F)(F)F)c1)c1cc(C(=O)N[C@@H]2CCCCNC2=O)ccc1-c1ccc(F)cc1` as the compound, how does the IC50 read?
The IC50 was 28 nM.

How did the IC50 turn out when `CN(C(=O)c1ccccc1)c1cc(C(=O)NC2CCCCC2)ccc1-c1ccc(F)cc1` was run?
Its IC50 is > 1000 nM.

How did the IC50 turn out when `CN(C(=O)c1cc(C(F)(F)F)cc(C(F)(F)F)c1)c1cc(C(=O)NC2CCCCC2)ccc1-c1ccc(F)cc1` was run?
The IC50 was 168 nM.
